High-throughput results: PubChem BioAssay, several laboratories
The list is not random: actives were taken first. Their share in the collection is about 2.5%.
HTR2A ag – agonists of mouse serotonin 5-HT2A receptor (HTR2A). P35363. CHO-K1 mHTR2A beta-arrestin complementation, luminescence; percent of 30 µM serotonin response. activation, % at 7.6 µM. 360,000 tested, 0.66% active;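 active = activation above a run cutoff, the mean activation of all tested compounds plus 3 SD, cut at about 14% in these data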
dFosB activator – activators of mouse delta FosB homodimer; P13346; purified delta FosB, TAMRA-CDK5 oligo fluorescence polarization; percent of positive-control signal above neutral wells; activation, % at 25 µM; 340,000 tested, 0.99% active;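 active = mean activation above about 17%, with every replicate also reaching it, limit read from the data, passing the limit was not always enough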
Target sequence (P13346 whole entry, looked up): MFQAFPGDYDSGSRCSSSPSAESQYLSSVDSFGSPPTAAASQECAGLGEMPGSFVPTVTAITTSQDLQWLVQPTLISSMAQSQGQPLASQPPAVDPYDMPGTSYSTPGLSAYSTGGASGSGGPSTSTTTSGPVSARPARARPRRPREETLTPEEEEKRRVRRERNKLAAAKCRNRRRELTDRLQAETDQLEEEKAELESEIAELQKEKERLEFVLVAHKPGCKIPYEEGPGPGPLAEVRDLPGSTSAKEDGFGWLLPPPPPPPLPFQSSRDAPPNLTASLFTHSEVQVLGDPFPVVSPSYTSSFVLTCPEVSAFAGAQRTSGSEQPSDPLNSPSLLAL
VIM-2 inh – inhibitors of Pseudomonas aeruginosa VIM-2 metallo-beta-lactamase. purified VIM-2, nitrocefin hydrolysis, epi-absorbance fluorescence. inhibition, % at 5.6 µM. 290,000 tested, 0.89% active. AID 1527;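 active = inhibition above the mean of all tested compounds plus 3 SD, cutoff set per screening run, cut at about 7.5% in these data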;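 note: red hydrolysis product quenches plate fluorescence so inhibitors raise well fluorescence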
IMP-1 inh-1 – blocks Pseudomonas aeruginosa IMP-1 metallo-beta-lactamase | inhibition, % at 5.6 µM | purified IMP-1, nitrocefin hydrolysis, epi-absorbance fluorescence | AID 1556 | 290,000 tested, 0.45% active;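 active = inhibition above the mean plus 3 SD of all compounds in the same screening run, cut at about 4.5% in these data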
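System: purified IMP-1; amount: IMP-1 0.2 nM before substrate addition; compound: single dose, 5.6 µM; times: 25 °C, 15 min preincubation, 25 min reaction; signal: Epi-absorbance via hydrolysed-nitrocefin quenching of white-plate fluorescence, 480/530 nm, EDTA stop; benchmarks: DMSO with and without IMP-1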
IMP-1 inh-2 – IMP-1 inhibition, counter-screen for VIM-2 inhibitors; shares compounds with VIM-2 inh; purified IMP-1, nitrocefin hydrolysis, epi-absorbance fluorescence; inhibition, % at 5.6 µM; 1,300 tested, under 10 active; call rule not given here
VIM-2 FRET inh – VIM-2 FRET inhibition, artifact counter-screen. 1,300 tested, 23% active. inhibition, % at 5.6 µM. purified VIM-2, CCF2 FRET substrate hydrolysis. shares compounds with VIM-2 inh;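 active = inhibition above the mean of all tested compounds plus 3 SD, cut at about 19% in these data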
TEM-1 counter – selectivity counter-screen for VIM-2 inhibitors: E. coli TEM-1 inhibitors; shares compounds with VIM-2 inh; Purified TEM-1, nitrocefin hydrolysis, epi-absorbance fluorescence; 1,300 tested, 3% active; AID 1866; inhibition, % at 5.6 µM;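 active = inhibition above that campaign's mean inhibition plus 3 SD, cut at about 0.46% in these data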
Target sequence (P62593 whole entry, looked up): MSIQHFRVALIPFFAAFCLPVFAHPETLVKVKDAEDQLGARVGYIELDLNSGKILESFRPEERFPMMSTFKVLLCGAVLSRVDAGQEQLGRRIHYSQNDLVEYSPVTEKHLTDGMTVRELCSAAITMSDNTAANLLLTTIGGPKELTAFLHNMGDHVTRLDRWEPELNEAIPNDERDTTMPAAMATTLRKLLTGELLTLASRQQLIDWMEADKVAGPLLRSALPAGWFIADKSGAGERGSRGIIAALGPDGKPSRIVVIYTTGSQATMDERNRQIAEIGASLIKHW
VIM-2 confirm 2 – confirmation of P. aeruginosa VIM-2 metallo-beta-lactamase inhibitors; inhibition, % at 5.6 µM; shares compounds with VIM-2 inh; 1,300 tested, 96% active; purified VIM-2, nitrocefin hydrolysis, epi-absorbance; AID 2187;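 active = inhibition of the VIM-2 beta-lactamase enzyme above about 11% from the earlier first-round screen, limit read from the data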
A number is an active result; – = inactive; · = no result given.

SMILES | HTR2A ag | dFosB activator | VIM-2 inh | IMP-1 inh-1 | IMP-1 inh-2 | VIM-2 FRET inh | TEM-1 counter | VIM-2 confirm 2
C(=N\Nc1nc2ccccc2[nH]1)/c1ccccc1 | – | – | – | – | · | · | · | ·
CCN(CC)C(=O)CSc1nc2ccc(NC(=O)CSc3nccn3C)cc2s1 | – | – | 21 | – | – | 52 | – | 36
Cc1cc(NCCCn2ccnc2)n2nc(C)c(-c3ccc(Cl)cc3)c2n1 | – | – | 50.1 | – | – | – | – | 60.5
O=C(Nc1ccccc1N1CCCC1)c1ccc(Br)o1 | – | – | – | – | · | · | · | ·
COc1ccc(/C(O)=C2\C(=O)C(=O)N(Cc3ccco3)C2c2cc(OC)ccc2OC)cc1 (stereo not drawn) | – | – | 12.3 | – | – | 35.0 | – | 25.9
Cc1cc(NCCCn2ccnc2)n2ncc(-c3ccccc3)c2n1 | – | – | 57.1 | – | – | – | 1.4 | 73.0
COc1ccc(/C=C2\CCCc3c2nc2ccccc2c3C(=O)OCC(=O)c2c(N)n(C)c(=O)n(C)c2=O)cc1 | · | · | 14 | – | – | – | – | –
COCCCNC(=O)c1cc2c(=O)n3cccc(C)c3nc2n(C(C)C)c1=N | – | – | 13 | – | – | – | 1.1 | 28
COc1cnc(-c2ccccn2)nc1Oc1ccccc1Cl | – | – | 17 | – | – | – | – | 46
COc1ccc(C(c2nnnn2C2CCCCC2)N2CCN(C/C=C/c3ccccc3)CC2)cc1 (stereo not drawn) | – | · | · | · | · | · | · | ·
O=C(Nc1ccc(-n2ccnc2P(=O)(O)c2ccccc2)cc1)c1ccccc1Cl | – | – | 15 | – | – | 29 | – | 21
Cc1ccc(Nc2cc(C)nc(-c3ccccc3O)n2)cc1 | – | – | – | – | · | · | · | ·
COc1cc(OC)c(OC)cc1/C=N/NC(=O)CC1C(=O)NN=C1C (stereo not drawn) | – | – | 37 | – | – | 66 | – | 55
CC1(C)CC(C)(c2ccc(O)cc2O)N(c2ccc3ccccc3c2)C(=S)N1 (stereo not drawn) | – | – | – | – | · | · | · | ·
COc1cc(-c2noc(C)c2C#Cc2nccn2C)cc(OC)c1OC | – | – | 30 | – | – | – | – | 46
Cc1ccc(O)c(C(=O)c2cc(C#N)c(=O)n(Cc3ccccc3)c2)c1 | – | – | – | – | · | · | · | ·
Cc1ccccc1C(=O)Nc1nnc(SCC(=O)NCc2ccco2)s1 | – | – | 52 | – | – | 75 | – | 61
COC(=O)c1cc(Nc2cc(C)nc3ncnn23)cc(C(=O)OC)c1 | – | – | 15 | – | – | – | – | 35
Nc1nccc(-c2ccc(-n3cnc4ccccc43)cc2)n1 | – | – | 18 | – | – | – | – | 39
Cc1ccc(Nc2c3c(nc4ncnn24)CC(C)CC3)cc1 (stereo not drawn) | – | – | – | – | · | · | · | ·
N#CCCN(Cc1ccccc1)C(=O)c1cccs1 | – | – | – | – | · | · | · | ·
C=C(C)CSc1cc(C)c(C#N)c2nc3ccccc3n12 | – | – | 17 | – | – | – | – | 21
COc1cccc(C=Nc2cc(C)cc(C)c2)c1O | – | – | – | – | · | · | · | ·
CC(C)Sc1nc(SCC(=O)O)c2c3c(sc2n1)COC(C)(C)C3 | – | – | 24 | – | – | 23 | – | 8.8
O=C(CCC(=O)NNc1nc2ccccc2c2nc(-c3ccccc3)nn12)NCCCN1CCOCC1 | – | – | – | – | · | · | · | ·
SMILES | HTR2A ag | dFosB activator | VIM-2 inh | IMP-1 inh-1 | IMP-1 inh-2 | VIM-2 FRET inh | TEM-1 counter | VIM-2 confirm 2
c1ccc(-c2nc(NCCCn3ccnc3)c3ccccc3n2)cc1 | – | – | 22.2 | – | – | – | – | 36.1
CCOC(=O)c1cc2ccccc2n1C1CCN(CCc2ccccc2)CC1 | – | · | · | · | · | · | · | ·
O=C(Nc1ccc(CN2CCOCC2)cc1)c1ccc2ccccc2c1 | – | – | – | – | · | · | · | ·
O=C(COC(=O)c1oc2ccccc2c1CSc1ccc(Cl)cc1)NC1CCCC1 | – | – | – | – | · | · | · | ·
O=C(COc1ccc2c3c(c(=O)oc2c1)CCC3)N[C@@H](CSCc1ccccc1)C(=O)O | – | – | – | – | · | · | · | ·
CN1CCN(C(=O)CSc2ccc(C(F)(F)F)cc2[N+](=O)[O-])CC1 | – | – | 13 | – | – | – | – | 38
CCN1CCCC1CNC(=O)c1ccc2c(c1)NC(=O)/C(=C\c1ccc(OC)c(OC)c1)S2 (stereo not drawn) | – | 44 | 21 | – | – | – | – | 24
COc1ccc(CN2CCN(c3ccccn3)CC2)c(OC)c1C | – | – | – | – | · | · | · | ·
O=C(NCc1ccccc1)NC(=O)c1ccncc1 | – | – | – | – | · | · | · | ·
Cc1ccc2oc(=O)c3cc(C(=O)NCCCN4C(C)CCCC4C)sc3c2c1 (stereo not drawn) | – | – | 12.3 | – | – | – | – | 16.5
COc1cc2c(cc1OC)C(c1ccc(-c3ccccc3Cl)o1)=NCC2 | – | – | 19 | – | – | – | – | 28
CCN(CC)C(=O)CSc1nc2ccc(NC(=O)CSc3nnc(N)s3)cc2s1 | – | – | – | – | · | · | · | ·
CC(=O)Nc1ccc(Nc2nc(C)nc3c2oc2ccccc23)cc1 | – | – | 18 | – | – | – | – | 29
O=C(C1CCCCC1)N1CCC2CC1c1cc(Cl)ccc12 (stereo not drawn) | – | – | · | · | · | · | · | ·
Cc1nc(-c2ccc(F)cc2)c(CC(=O)N(C)CC(=O)Nc2cccc(F)c2)s1 | – | · | · | · | · | · | · | ·
O=C(Nc1ccc(N2CCN(Cc3ccccc3)CC2)cc1)c1ncn[nH]1 | – | – | 13 | – | – | – | – | 25
O=C(NCc1ccco1)Nc1cccc(-c2ccccc2)c1 | – | – | · | · | · | · | · | ·
COc1cccc(N(C(=O)c2snc(C(N)=O)c2N)C(C(=O)NCc2ccccc2)c2ccc(O)cc2)c1 (stereo not drawn) | – | – | – | – | · | · | · | ·
O=C1C(=O)N(O)C2CCCCC2N1O (stereo not drawn) | – | – | 13 | – | – | 47 | – | 24
COc1ccccc1NC(=O)CSc1nnc(Cc2cccs2)n1C | – | – | · | · | · | · | · | ·
CC(C)C[C@@H]1COc2cccc(N3CCC[C@H]3CO)c2S(=O)(=O)N1 | – | · | · | · | · | · | · | ·
Cc1cc(OCC(=O)NC2CCN(Cc3ccccc3)CC2)c2c(C)c(C)c(=O)oc2c1 | – | – | 34 | – | – | – | – | 48
O=C(O)c1cccc(Nc2cc(Cl)c3nonc3c2[N+](=O)[O-])c1 | – | – | – | – | · | · | · | ·
Cc1cc(C)n2c(Br)c(CSc3nc4ccccc4s3)nc2n1 | – | – | 23 | – | – | 69 | – | 47
O=[N+]([O-])c1c(Nc2ccc(O)cc2)cc(Cl)c2nonc12 | – | – | 22 | – | – | – | – | 32
